These results are taken from PMC7944986 (Journal for Immunotherapy of Cancer, 2021).

The term AUC denotes the area under the concentration-time curve, a measure of exposure. The term Cmax denotes the maximum level reached in the sampled fluid or tissue.

Entries after “also recorded” stand apart in the source; their conditions may differ.

What all share (format): in vivo, human
In data set [1] the test system is patients with recurrent or refractory metastatic pancreatic cancer. Briefly: Dose finding, modified 3+3. As to conditions: co-administered with durvalumab 1500 mg Q4W; days 1–14 of a 28-day cycle. The method in brief: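 Oral galunisertib was given on days 1–14 in escalating cohorts of 50 mg once daily, then 50, 80 or 150 mg twice daily, with durvalumab infused IV over 60 min. Cohorts of three expanded to six after one DLT in cycle 1 (28 days). DLT criteria: grade 4 haematological AE, febrile neutropenia, grade 3–4 irAE or non-haematological AE, <75% planned dose, or >2-week delay. MTD: DLT in <2 of six; otherwise RP2D = maximum study dose.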

Data set [2] in a line: Steady-state galunisertib plasma pharmacokinetics. As to conditions: for AUC / Cmax: human, plasma, oral, geometric mean (CV %), steady state; for AUC: AUC(0-tau).
Data set [3] can be described thus: Durvalumab immunogenicity. As to conditions: durvalumab 1500 mg Q4W in combination with galunisertib.

As to `Cc1cccc(-c2nn3c(c2-c2ccnc4ccc(C(N)=O)cc24)CCC3)n1` [Galunisertib, galunisertib], the “Recommended phase II dose (RP2D) of galunisertib” value in data set [1] was 150 mg two times per day. In addition, the “Time to maximum plasma concentration (mean concentration versus time profiles)” value in data set [2] (galunisertib 50, 80, and 150 mg two times per day) is at most 4 h. Besides, the AUC in data set [2] (tau=12 hours, galunisertib 50 mg two times per day + durvalumab 1500 mg Q4W) came to 813 ng·h/mL; in data set [2] (tau=12 hours, galunisertib 80 mg two times per day + durvalumab 1500 mg Q4W), 3150 ng·h/mL; in data set [2] (tau=12 hours, galunisertib 150 mg two times per day + durvalumab 1500 mg Q4W), 6120 ng·h/mL; in data set [2] (tau=24 hours, galunisertib 50 mg one time per day + durvalumab 1500 mg Q4W), 1630 ng·h/mL. For the same compound, the Cmax is 424 ng/mL in data set [2] (galunisertib 50 mg one time per day + durvalumab 1500 mg Q4W), 612 ng/mL in data set [2] (galunisertib 80 mg two times per day + durvalumab 1500 mg Q4W) and 1070 ng/mL in data set [2] (galunisertib 150 mg two times per day + durvalumab 1500 mg Q4W).
In the case of durvalumab, in data set [3], the “Anti-drug antibodies against durvalumab” value is “No anti-drug antibodies against durvalumab were detected; also recorded: immunogenicity was not observed”.
